Measurements as given in ChEMBL document CHEMBL4689842, “EUbOPEN Chemogenomics Library wave 1” (2021).
Where “and” joins values, the source holds several entries; their conditions need not be identical. Identical values can stand only once.

Tested on: HEK-293T
Test: Multiplex assay against HEK293T;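 for Population Tubulin-Different-Phenotype (%): share of the cells with healthy nuclei that show this phenotype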
Type: toxicity, cell-based
Conditions: human
In short: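 Cells were classed with CellPathfinder machine-learning gating, first as Hoechst high-intensity objects or normal cells, then (normal cells) as healthy, pyknosed or fragmented nuclei, and finally (pyknosed cells) as mitotic or apoptotic. Staining of live cells at seeding used Hoechst33342, BioTracker Green Microtubule Cytoskeleton Dye, MitoTracker Red and Annexin V Alexa Fluor 680, with imaging on a CQ1 microscope at 37°C and 5% CO2 after compound addition. Tubulin, mitochondrial-mass and membrane-permeability phenotypes are per cents of healthy-nucleus cells.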

[1] = 12 h, 1 µM, compound concentration 1 uM, replicate 1
[2] = 12 h, 1 µM, compound concentration 1 uM, replicate 2
[3] = 12 h, 10 µM, compound concentration 10 uM, replicate 1
[4] = 12 h, 10 µM, compound concentration 10 uM, replicate 2
[5] = 24 h, 1 µM, compound concentration 1 uM, replicate 1
[6] = 24 h, 1 µM, compound concentration 1 uM, replicate 2
[7] = 24 h, 10 µM, compound concentration 10 uM, replicate 1
[8] = 24 h, 10 µM, compound concentration 10 uM, replicate 2
[9] = 48 h, 1 µM, compound concentration 1 uM, replicate 1
[10] = 48 h, 1 µM, compound concentration 1 uM, replicate 2
[11] = 48 h, 10 µM, compound concentration 10 uM, replicate 1
[12] = 48 h, 10 µM, compound concentration 10 uM, replicate 2

Compound: Cc1ccc2c(c1)c1c(n2CCc2ccc(C)nc2)CCN(C)C1 [LATREPIRDINE]
- Population Apoptotic (%) [1]: 65%
- Population Fragmented Nuclei (%) [1]: 9%
- Population Healthy Nuclei (%) [1]: 39%
- Population Hoechst High Intensity Objects (%) [1]: 14%
- Population Membrane Permeable-Phenotype (%) [1]: 0%
- Population Mitochondria Different-Phenotype (%) [1]: 97%
- Population Mitotic Cells (%) [1]: 34%
- Population Normal (%) [1]: 85%
- Population Pyknosed Nuclei (%) [1]: 51%
- Population Tubulin-Different-Phenotype (%) [1]: 85%
- Total Cell Count [1]: 246
- Population Apoptotic (%) [2]: 28%
- Population Fragmented Nuclei (%) [2]: 6%
- Population Healthy Nuclei (%) [2]: 38%
- Population Hoechst High Intensity Objects (%) [2]: 2%
- Population Membrane Permeable-Phenotype (%) [2]: 7%
- Population Mitochondria Different-Phenotype (%) [2]: 64%
- Population Mitotic Cells (%) [2]: 71%
- Population Normal (%) [2]: 97%
- Population Pyknosed Nuclei (%) [2]: 54%
- Population Tubulin-Different-Phenotype (%) [2]: 39%
- Total Cell Count [2]: 209
- Population Apoptotic (%) [3]: 89%
- Population Fragmented Nuclei (%) [3]: 30%
- Population Healthy Nuclei (%) [3]: 12%
- Population Hoechst High Intensity Objects (%) [3]: 24%
- Population Membrane Permeable-Phenotype (%) [3]: 8%
- Population Mitochondria Different-Phenotype (%) [3]: 95%
- Population Mitotic Cells (%) [3]: 10%
- Population Normal (%) [3]: 75%
- Population Pyknosed Nuclei (%) [3]: 57%
- Population Tubulin-Different-Phenotype (%) [3]: 91%
- Total Cell Count [3]: 251
- Population Apoptotic (%) [4]: 91%
- Population Fragmented Nuclei (%) [4]: 5%
- Population Healthy Nuclei (%) [4]: 13%
- Population Hoechst High Intensity Objects (%) [4]: 4%
- Population Mitochondria Different-Phenotype (%) [4]: 96%
- Population Mitotic Cells (%) [4]: 8%
- Population Normal (%) [4]: 95%
- Population Pyknosed Nuclei (%) [4]: 80%
- Population Tubulin-Different-Phenotype (%) [4]: 96%
- Total Cell Count [4]: 194
- Population Apoptotic (%) [5]: 55%
- Population Fragmented Nuclei (%) [5]: 7%
- Population Healthy Nuclei (%) [5]: 42%
- Population Hoechst High Intensity Objects (%) [5]: 14%
- Population Membrane Permeable-Phenotype (%) [5]: 1%
- Population Mitochondria Different-Phenotype (%) [5]: 96%
- Population Mitotic Cells (%) [5]: 44%
- Population Normal (%) [5]: 85%
- Population Pyknosed Nuclei (%) [5]: 50%
- Population Tubulin-Different-Phenotype (%) [5]: 87%
- Total Cell Count [5]: 276
- Population Apoptotic (%) [6]: 29%
- Population Fragmented Nuclei (%) [6]: 5%
- Population Healthy Nuclei (%) [6]: 55%
- Population Hoechst High Intensity Objects (%) [6]: 4%
- Population Membrane Permeable-Phenotype (%) [6]: 11%
- Population Mitochondria Different-Phenotype (%) [6]: 55%
- Population Mitotic Cells (%) [6]: 70%
- Population Normal (%) [6]: 95%
- Population Pyknosed Nuclei (%) [6]: 39%
- Population Tubulin-Different-Phenotype (%) [6]: 47%
- Total Cell Count [6]: 271
- Population Apoptotic (%) [7]: 90%
- Population Fragmented Nuclei (%) [7]: 35%
- Population Healthy Nuclei (%) [7]: 16%
- Population Hoechst High Intensity Objects (%) [7]: 24%
- Population Membrane Permeable-Phenotype (%) [7]: 6%
- Population Mitochondria Different-Phenotype (%) [7]: 96%
- Population Mitotic Cells (%) [7]: 9%
- Population Normal (%) [7]: 75%
- Population Pyknosed Nuclei (%) [7]: 47%
- Population Tubulin-Different-Phenotype (%) [7]: 93%
- Total Cell Count [7]: 242
- Population Apoptotic (%) [8]: 93%
- Population Fragmented Nuclei (%) [8]: 5%
- Population Hoechst High Intensity Objects (%) [8]: 6%
- Population Membrane Permeable-Phenotype (%) [8]: 2%
- Population Mitochondria Different-Phenotype (%) [8]: 97%
- Population Mitotic Cells (%) [8]: 6%
- Population Normal (%) [8]: 93%
- Population Pyknosed Nuclei (%) [8]: 77%
- Population Tubulin-Different-Phenotype (%) [8]: 94%
- Total Cell Count [8]: 220
- Population Apoptotic (%) [9]: 59%
- Population Fragmented Nuclei (%) [9]: 11%
- Population Healthy Nuclei (%) [9]: 61%
- Population Hoechst High Intensity Objects (%) [9]: 10%
- Population Membrane Permeable-Phenotype (%) [9]: 2%
- Population Mitochondria Different-Phenotype (%) [9]: 62%
- Population Mitotic Cells (%) [9]: 40%
- Population Normal (%) [9]: 89%
- Population Pyknosed Nuclei (%) [9]: 27%
- Population Tubulin-Different-Phenotype (%) [9]: 67%
- Total Cell Count [9]: 332
- Population Apoptotic (%) [10]: 32%
- Population Fragmented Nuclei (%) [10]: 6%
- Population Healthy Nuclei (%) [10]: 77%
- Population Hoechst High Intensity Objects (%) [10]: 3%
- Population Membrane Permeable-Phenotype (%) [10]: 8%
- Population Mitochondria Different-Phenotype (%) [10]: 23%
- Population Mitotic Cells (%) [10]: 67%
- Population Normal (%) [10]: 96%
- Population Pyknosed Nuclei (%) [10]: 16%
- Population Tubulin-Different-Phenotype (%) [10]: 40%
- Total Cell Count [10]: 413
- Population Apoptotic (%) [11]: 86%
- Population Fragmented Nuclei (%) [11]: 41%
- Population Healthy Nuclei (%) [11]: 21%
- Population Hoechst High Intensity Objects (%) [11]: 24%
- Population Mitotic Cells (%) [11]: 13%
- Population Normal (%) [11]: 75%
- Population Pyknosed Nuclei (%) [11]: 37%
- Population Tubulin-Different-Phenotype (%) [11]: 94%
- Total Cell Count [11]: 246
- Population Apoptotic (%) [12]: 87%
- Population Fragmented Nuclei (%) [12]: 2%
- Population Healthy Nuclei (%) [12]: 42%
- Population Hoechst High Intensity Objects (%) [12]: 13%
- Population Membrane Permeable-Phenotype (%) [12]: 2%
- Population Mitochondria Different-Phenotype (%) [12]: 97%
- Population Mitotic Cells (%) [12]: 12%
- Population Normal (%) [12]: 86%
- Population Pyknosed Nuclei (%) [12]: 55%
- Population Tubulin-Different-Phenotype (%) [12]: 90%
- Total Cell Count [12]: 198

Compound: CNC(=O)c1ccc(Nc2ncc(C(F)(F)F)c(NCc3nccnc3N(C)S(C)(=O)=O)n2)cc1 [DEFACTINIB]
- Population Apoptotic (%) [1]: 27%
- Population Fragmented Nuclei (%) [1]: 14% and 16%
- Population Healthy Nuclei (%) [1]: 72% and 59%
- Population Hoechst High Intensity Objects (%) [1]: 11% and 18%
- Population Membrane Permeable-Phenotype (%) [1]: 4% and 6%
- Population Mitochondria Different-Phenotype (%) [1]: 6% and 8%
- Population Mitotic Cells (%) [1]: 72% and 74%
- Population Normal (%) [1]: 88% and 81%
- Population Pyknosed Nuclei (%) [1]: 13% and 24%
- Total Cell Count [1]: 689 and 588
- Population Apoptotic (%) [2]: 25% and 12%
- Population Fragmented Nuclei (%) [2]: 9% and 3%
- Population Healthy Nuclei (%) [2]: 84% and 92%
- Population Hoechst High Intensity Objects (%) [2]: 3%
- Population Membrane Permeable-Phenotype (%) [2]: 2% and 3%
- Population Mitochondria Different-Phenotype (%) [2]: 10% and 19%
- Population Mitotic Cells (%) [2]: 75% and 87%
- Population Normal (%) [2]: 96%
- Population Pyknosed Nuclei (%) [2]: 6% and 3%
- Total Cell Count [2]: 1140 and 1057
- Population Apoptotic (%) [3]: 27%
- Population Fragmented Nuclei (%) [3]: 17% and 16%
- Population Healthy Nuclei (%) [3]: 62% and 66%
- Population Hoechst High Intensity Objects (%) [3]: 11% and 13%
- Population Membrane Permeable-Phenotype (%) [3]: 7% and 4%
- Population Mitochondria Different-Phenotype (%) [3]: 12% and 5%
- Population Mitotic Cells (%) [3]: 72%
- Population Normal (%) [3]: 88% and 86%
- Population Pyknosed Nuclei (%) [3]: 20% and 17%
- Total Cell Count [3]: 704 and 581
- Population Fragmented Nuclei (%) [4]: 3% and 7%
- Population Healthy Nuclei (%) [4]: 90% and 87%
- Population Hoechst High Intensity Objects (%) [4]: 5% and 2%
- Population Membrane Permeable-Phenotype (%) [4]: 6% and 1%
- Population Mitochondria Different-Phenotype (%) [4]: 21% and 10%
- Population Mitotic Cells (%) [4]: 78% and 96%
- Population Normal (%) [4]: 94% and 97%
- Population Pyknosed Nuclei (%) [4]: 6% and 4%
- Total Cell Count [4]: 770 and 1490
- Population Apoptotic (%) [5]: 23% and 19%
- Population Fragmented Nuclei (%) [5]: 15% and 17%
- Population Healthy Nuclei (%) [5]: 77% and 62%
- Population Hoechst High Intensity Objects (%) [5]: 6% and 14%
- Population Membrane Permeable-Phenotype (%) [5]: 6%
- Population Mitochondria Different-Phenotype (%) [5]: 4% and 12%
- Population Mitotic Cells (%) [5]: 76% and 80%
- Population Normal (%) [5]: 93% and 85%
- Population Pyknosed Nuclei (%) [5]: 7% and 19%
- Population Tubulin-Different-Phenotype (%) [5]: 10% and 26%
- Total Cell Count [5]: 751 and 618
- Population Apoptotic (%) [6]: 14% and 11%
- Population Healthy Nuclei (%) [6]: 74% and 91%
- Population Hoechst High Intensity Objects (%) [6]: 3% and 5%
- Population Membrane Permeable-Phenotype (%) [6]: 3%
- Population Mitotic Cells (%) [6]: 85% and 88%
- Population Normal (%) [6]: 96% and 94%
- Population Pyknosed Nuclei (%) [6]: 3% and 2%
- Total Cell Count [6]: 1868 and 1334
- Population Apoptotic (%) [7]: 33% and 18%
- Population Fragmented Nuclei (%) [7]: 16% and 15%
- Population Healthy Nuclei (%) [7]: 66% and 78%
- Population Hoechst High Intensity Objects (%) [7]: 11% and 7%
- Population Membrane Permeable-Phenotype (%) [7]: 6% and 4%
- Population Mitotic Cells (%) [7]: 66% and 81%
- Population Normal (%) [7]: 88% and 92%
- Population Tubulin-Different-Phenotype (%) [7]: 24% and 11%
- Total Cell Count [7]: 732 and 672
- Population Healthy Nuclei (%) [8]: 90% and 75%
- Population Hoechst High Intensity Objects (%) [8]: 3%
- Population Membrane Permeable-Phenotype (%) [8]: 8% and 3%
- Population Mitotic Cells (%) [8]: 71% and 92%
- Population Normal (%) [8]: 96%
- Population Pyknosed Nuclei (%) [8]: 4% and 2%
- Total Cell Count [8]: 961 and 2290
